{"source": "ChEMBL document CHEMBL5325427", "key": {"[1]": {"target": "Replicase polyprotein 1ab (Severe acute respiratory syndrome coronavirus 2, UniProt P0DTD1)", "assay": "Inhibition of recombinant SARS CoV-2 PL protease assessed as deubiquitination activity using ubiquitinated fluorogenic as substrate incubated for 2 hrs followed by substrate addition for 1 hr by synergy TM HTX microplate reader analysis"}, "SARS-CoV-2 [2]": {"system": "SARS-CoV-2", "assay": "Antiviral activity against SARS CoV-2 HCoV-19/Egypt/NRC-1/2020 infected in human Caco-2 cells assessed as inhibition of ORFb1 RNA at 20 ug/ml pre-infected with virus for 1 hr followed by cell addition for 1 hr and measured after 1 to 12 hrs by RT-PCR analysis relative to control", "assay_type": "functional", "details": "Severe acute respiratory syndrome coronavirus 2, HCoV-19/Egypt/NRC-1/2020, Caco-2, time 3-14 hrs"}, "[3]": {"system": "Middle East respiratory syndrome-related coronavirus", "assay": "Antiviral activity against MERS-CoV NRCE-HKU270 infected in Vero E6 cells assessed as inhibition of viral growth", "assay_type": "functional, organism-based", "details": "NRCE-HKU270, Vero C1008"}, "[4]": {"assay": "Toxicity in Balb/c mouse assessed as histological changes in spleen by measuring toxicity score at 12.5 to 25 mg/kg by H and E staining based analysis", "assay_type": "organism-based", "details": "in vivo, dose 12.5-25 mg/kg"}, "SARS-CoV-2 [5]": {"system": "SARS-CoV-2", "assay": "Antiviral activity against SARS CoV-2 infected in human Caco-2 cells assessed as reduction in OAS1 expression at 20 ug/ml preincubated with cells for 24 hrs followed by viral infection and measured after 3 to 12 hrs by real-time PCR assay", "assay_type": "functional, organism-based", "details": "Severe acute respiratory syndrome coronavirus 2, dose 20.0 µg/ml, time lower 27.0 hrs, time upper […]"}, "[6]": {"assay": "Toxicity in Balb/c mouse assessed as effect on ALP at 12.5 to 25 mg/kg", "assay_type": "organism-based", "details": "in vivo, dose 12.5-25 mg/kg", "how_it_was_run": "(§1)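 Female Balb/c mice were randomised to vehicle (0.5% DMSO in PBS) or 12.5 or 25 mg/kg intraperitoneally daily for 14 days, then followed 12 days after treatment. Body weight, haematology and blood chemistry were compared with vehicle controls; n = 3–5.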"}, "[7]": {"assay": "Toxicity in Balb/c mouse assessed as change in histological variation in lung at 12.5 to 25 mg/kg by H and E staining based analysis", "assay_type": "organism-based", "details": "in vivo, dose 12.5-25 mg/kg", "how_it_was_run": "(§2)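 After the 14-day daily intraperitoneal dosing (12.5 or 25 mg/kg, female Balb/c), liver, kidney, spleen, heart and lung were fixed 24 h in 10% neutral-buffered formalin and paraffin-embedded. Sections of 4 μm were stained with H&E. Lesions were scored nil 0, mild 1, moderate 2, severe 3.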"}, "[8]": {"assay": "Toxicity in Balb/c mouse assessed as histological changes in heart by measuring toxicity score at 12.5 to 25 mg/kg by H and E staining based analysis", "assay_type": "organism-based", "details": "in vivo, dose 12.5-25 mg/kg", "how_it_was_run": "as §2"}, "[9]": {"assay": "Toxicity in Balb/c mouse assessed as effect on body weight loss at 25 to 100 mg/kg, ip administered as single dose measured upto 15 days", "assay_type": "organism-based", "details": "in vivo, 360 h, dose 25-100 mg/kg, time < 15 day"}, "[10]": {"assay": "Toxicity in Balb/c mouse assessed as change in histological variation in heart at 12.5 to 25 mg/kg by H and E staining based analysis", "assay_type": "organism-based", "details": "in vivo, dose 12.5-25 mg/kg", "how_it_was_run": "as §2"}, "[11]": {"assay": "Selectivity index, ratio of CC50 for African green monkey Vero E6 cells to IC50 for antiviral activity against SARS-CoV-2 NRC-03-nhCoV infected in african green monkey Vero E6 cells", "assay_type": "toxicity, cell-based, Vero C1008", "details": "read-out: Ratio CC50/IC50"}, "SARS-CoV-2 [12]": {"system": "SARS-CoV-2", "assay": "Antiviral activity against SARS CoV-2 infected in human Caco-2 cells assessed as reduction in INF-alpha expression at 20 ug/ml preincubated with cells for 24 hrs followed by viral infection and measured after 1 to 3 hrs by real-time PCR assay", "assay_type": "functional, organism-based", "details": "Severe acute respiratory syndrome coronavirus 2, dose 20.0 µg/ml, time 25-28 hrs"}, "[13]": {"target": "Replicase polyprotein 1ab (Severe acute respiratory syndrome coronavirus 2) (UniProt P0DTD1)", "assay": "Inhibition of SARS-CoV-2 3CLpro at 10 ug/ml preincubated with enzyme for 30 mins followed by substrate addition and measured after 4 hrs by fluorescence based analysis", "details": "dose 10.0 µg/ml, time 4.5 hrs", "how_it_was_run": "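Recombinant SARS-CoV-2 3CLpro (1.5 ng/μl) was pre-incubated with compound 30 min at RT. Fluorogenic substrate was added to a final 40 μM and incubated 4 h at RT. Fluorescence was read at Ex 360/Em 460 nm. Wells were run in triplicate and blank was subtracted.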"}, "[14]": {"assay": "Toxicity in Balb/c mouse assessed as histological changes in liver by measuring toxicity score at 25 mg/kg by H and E staining based analysis", "assay_type": "organism-based", "details": "in vivo", "how_it_was_run": "as §2"}, "SARS-CoV-2 [15]": {"system": "SARS-CoV-2", "assay": "Antiviral activity against SARS CoV-2 infected in human Caco-2 cells assessed as reduction in IL-6 expression at 20 ug/ml preincubated with cells for 24 hrs followed by viral infection and measured after 3 to 12 hrs by real-time PCR assay", "assay_type": "functional, organism-based", "details": "Severe acute respiratory syndrome coronavirus 2, dose 20.0 µg/ml, time lower 27.0 hrs, time upper […]"}, "[16]": {"assay": "Aqueous solubility of the compound in PBS buffer at pH 7.4 at 200 uM by microplate reader method", "assay_type": "physicochemical"}, "SARS-CoV-2 [17]": {"system": "SARS-CoV-2", "assay": "Antiviral activity against SARS- CoV-2 infected in Vero E6 cells assessed as viral adsorption pretreated with cells for 24 hrs followed by viral infection and measured after 1 hr by crystal violet staining based analysis relative to control", "assay_type": "functional, Severe acute respiratory syndrome coronavirus 2", "details": "time 25 hrs"}, "[18]": {"assay": "Toxicity in Balb/c mouse assessed as effect on glucose at 12.5 to 25 mg/kg", "assay_type": "organism-based", "details": "in vivo, dose 12.5-25 mg/kg", "how_it_was_run": "as §1"}, "[19]": {"assay": "Stability in CD-1 mouse liver microsomes assessed as compound remaining at 1 uM measured after 60 mins in absence of NADPH by LC-MS-MS analysis", "assay_type": "ADME, Microsome", "details": "read-out: Stability", "how_it_was_run": "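Compound was incubated in liver microsomes without NADPH. Percent remaining was measured after 60 min.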"}, "[20]": {"assay": "Toxicity in Balb/c mouse assessed as effect on albumin at 12.5 to 25 mg/kg", "assay_type": "organism-based", "details": "in vivo, dose 12.5-25 mg/kg", "how_it_was_run": "as §1"}, "[21]": {"assay": "Toxicity in Balb/c mouse assessed as histological changes in lung by measuring toxicity score at 12.5 to 25 mg/kg by H and E staining based analysis", "assay_type": "organism-based", "details": "in vivo, dose 12.5-25 mg/kg", "how_it_was_run": "as §2"}, "[22]": {"assay": "Stability in CD-1 mouse liver microsomes assessed as half life at 1 uM in presence of NADPH by LC-MS-MS analysis", "assay_type": "ADME, Microsome"}, "SARS-CoV-2 [23]": {"system": "SARS-CoV-2", "assay": "Antiviral activity against SARS CoV-2 HCoV-19/Egypt/NRC-1/2020 infected in human Caco-2 cells assessed as reduction in spike RNA expression at 20 ug/ml pre-infected with virus for 1 hr followed by cell addition for 1 hr and measured after 6 to 12 hrs by RT-PCR analysis", "assay_type": "functional, organism-based", "details": "Severe acute respiratory syndrome coronavirus 2, dose 20.0 µg/ml, time 8-14 hrs"}, "SARS-CoV-2 [24]": {"system": "SARS-CoV-2", "assay": "Antiviral activity against SARS- CoV-2 infected in Vero E6 cells assessed as virucidal activity pretreated with cells for 24 hrs followed by viral infection for 1 hr and measured after 1 hr by plaque assay relative to control", "assay_type": "functional, Severe acute respiratory syndrome coronavirus 2", "details": "time 26 hrs"}, "SARS-CoV-2 [25]": {"system": "SARS-CoV-2", "assay": "Antiviral activity against SARS CoV-2 HCoV-19/Egypt/NRC-1/2020 infected in human Caco-2 cells assessed as reduction in viral ORFb1 RNA expression at 20 ug/ml pre-infected with virus for 1 hr followed by cell addition for 1 hr and measured after 1 to 12 hrs by RT-PCR analysis", "assay_type": "functional, organism-based", "details": "Severe acute respiratory syndrome coronavirus 2, dose 20.0 µg/ml, time 3-14 hrs"}, "SARS-CoV-2 [26]": {"system": "SARS-CoV-2", "assay": "Antiviral activity against SARS- CoV-2 infected in Vero E6 cells assessed as viral replication pretreated with cells for 24 hrs followed by viral infection for 1 hr and measured after 1 hr by plaque assay relative to control", "assay_type": "functional, Severe acute respiratory syndrome coronavirus 2", "details": "time 26 hrs"}}, "note": "Calls of active or inactive are those of the source. No cut-off for these calls is given here."}
{"smiles": "COc1ccc2[nH]c3c(c2c1)C[C@]1(OC)CC[C@H]2c4[nH]c5ccccc5c4CCN2[C@@H]1C3", "values": [{"measurement": "IC50", "setting": "[1]", "value": 386, "unit": "µM"}, {"measurement": "inhibition at 20 µg/mL", "setting": "SARS-CoV-2 [2]", "value": "> 70", "unit": "%"}, {"measurement": "IC50", "setting": "[3]", "value": 6.21, "unit": "µg/mL"}, {"measurement": "Activity", "setting": "[4]", "value": 0}, {"measurement": "Activity", "setting": "SARS-CoV-2 [5]", "value": "Active"}, {"measurement": "Activity", "setting": "[6]", "value": "Non-Toxic"}, {"measurement": "Activity", "setting": "[7]", "value": "Non-Toxic"}, {"measurement": "Activity", "setting": "[8]", "value": 0}, {"measurement": "Activity", "setting": "[9]", "value": "Non-Toxic"}, {"measurement": "Activity", "setting": "[10]", "value": "Non-Toxic"}, {"measurement": "selectivity ratio", "setting": "[11]", "value": 4.6}, {"measurement": "Activity", "setting": "SARS-CoV-2 [12]", "value": "Active"}, {"measurement": "inhibition", "setting": "[13]", "value": "inactive"}, {"measurement": "Activity", "setting": "[14]", "value": 0}, {"measurement": "Activity", "setting": "SARS-CoV-2 [15]", "value": "Active"}, {"measurement": "solubility at 200 µM", "setting": "[16]", "value": 166, "unit": "µM"}, {"measurement": "Activity", "setting": "SARS-CoV-2 [17]", "value": 2.5, "unit": "%"}, {"measurement": "Activity", "setting": "[18]", "value": "Non-Toxic"}, {"measurement": "remaining at 1 h, 1 µM", "setting": "[19]", "value": 108, "unit": "%"}, {"measurement": "Activity", "setting": "[20]", "value": "Non-Toxic"}, {"measurement": "Activity", "setting": "[21]", "value": 0}, {"measurement": "t1/2", "setting": "[22]", "value": "> 1", "unit": "h"}, {"measurement": "Activity", "setting": "SARS-CoV-2 [23]", "value": "Active"}, {"measurement": "Activity", "setting": "SARS-CoV-2 [24]", "value": ">90", "unit": "%"}, {"measurement": "Activity", "setting": "SARS-CoV-2 [25]", "value": "Active"}, {"measurement": "Activity", "setting": "SARS-CoV-2 [26]", "value": 8.5, "unit": "%"}]}
